Screens: PubChem BioAssay, The Scripps Research Institute Molecular Screening Center
ARFGAP1 inh = inhibitors of rat ARFGAP1 GAP activity, primary screen, biochemical, fluorescence polarization, GDP tracer; Arfgap1-stimulated ARF1 GTP hydrolysis, GDP FP detection; inhibition, % at 16.5 µM; 0.26% of 360,000 active;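 active = inhibition above a per-plate limit, mean inhibition of low control wells plus 3 SD, cut at about 25% in these data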;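 note: 0% = DMSO wells with enzyme and 100% = wells lacking Arfgap1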
Target sequence (Q62848 1-136 limits assumed): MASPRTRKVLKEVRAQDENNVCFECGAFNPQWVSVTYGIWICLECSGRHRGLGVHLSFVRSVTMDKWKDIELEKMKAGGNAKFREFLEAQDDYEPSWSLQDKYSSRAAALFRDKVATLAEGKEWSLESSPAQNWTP
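Material – truncated rat Arfgap1 GAP domain · Buffer or medium – HEPES-based buffer, pH 7.5 · Reagent – human ARF1(Δ1-17)-GTP substrate · Dosing – 16.5 µM single point, 1.26% DMSO · Schedule – GTP hydrolysis reaction 2 h at 25 °C · Technique – GDP detection by fluorescence polarization · Benchmarks – No-Arfgap1 wells (100%) versus DMSO full-reaction wells (0%) · Repeats – single replicate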
MsrA inhibitor = bovine MsrA enzyme inhibitors, primary screen, biochemical, absorbance, HTS | purified bovine MsrA, absorbance read-out | inhibition, % at 15.5 µM | 0.75% of 360,000 active | AID 651718, 2012; in the data active = inhibition above about 4.5%;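 note: 0% = vehicle wells with enzyme and 100% = reference inhibitor wells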
MsrA act = bovine MsrA enzyme activators, primary screen, biochemical, absorbance, HTS. Methionine sulfoxide reductase A (Bos taurus). purified bovine MsrA, absorbance read-out. activation, % at 10.6 µM. 0.3% of 360,000 active; in the data active = activation above about 7.5%;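 note: 0% = vehicle and 100% = reference activator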
ASAP1 inh = inhibitors of human ASAP1 ArfGAP activity, primary screen, biochemical, fluorescence polarization. Arf-GAP with SH3 domain, ANK repeat and PH domain-containing protein 1 (Homo sapiens), …. ASAP1-stimulated ARF1 GTP hydrolysis, GDP FP detection. inhibition, % at 16.5 µM. 0.19% of 360,000 active; in the data active = inhibition above about 25%;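 note: 0% = vehicle with enzyme and substrate and 100% = no enzyme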
Target sequence (Q9ULH1 325-724 limits assumed): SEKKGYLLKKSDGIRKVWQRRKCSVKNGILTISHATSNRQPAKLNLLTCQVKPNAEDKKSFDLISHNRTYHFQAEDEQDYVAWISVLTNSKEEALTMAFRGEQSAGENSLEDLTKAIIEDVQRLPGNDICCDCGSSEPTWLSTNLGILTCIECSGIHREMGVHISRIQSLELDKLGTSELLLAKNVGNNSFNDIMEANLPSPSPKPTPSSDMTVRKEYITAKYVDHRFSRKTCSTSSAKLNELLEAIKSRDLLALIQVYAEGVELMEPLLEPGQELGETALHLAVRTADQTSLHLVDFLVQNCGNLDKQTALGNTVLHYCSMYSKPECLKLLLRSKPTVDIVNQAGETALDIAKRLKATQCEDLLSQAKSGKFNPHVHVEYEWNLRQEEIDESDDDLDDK
MsrA act confirm = bovine MsrA activators, retest, confirmation, biochemical, absorbance, HTS; activation, % at 10.6 µM; purified bovine MsrA, absorbance read-out; shares compounds with MsrA act; 12% of 1,000 active; in the data active = activation above about 4%;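 note: enzyme coupled to thioredoxin and thioredoxin reductase with NADPH; 0% = vehicle wells and 100% = reference activator wells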
Numbers without * were called inactive; i = inactive; . = no result shown. A selection: hits, their analogues and other compounds. The true share with any hit is near 1.4%.

SMILES | ARFGAP1 inh | MsrA inhibitor | MsrA act | ASAP1 inh | MsrA act confirm
COc1cc(C(=O)Nc2ccc(Nc3ccccc3)cc2)cc(OC)c1OC | 2.7 | 0.8 | -2.6 | -5.1 | .
Cc1ccc(S(=O)(=O)NC2c3cccc4cccc(c34)C2Sc2nncn2C)cc1 (configuration not stated) | 0.6 | 0.2 | 14.9* | -10.2 | -0.5
C[C@H](CO)N1C[C@H](C)[C@@H](CN(C)S(=O)(=O)c2ccc3c(c2)OCCCO3)OCc2cnnn2CCCC1=O | -8.1 | -1.5 | -1.4 | -0.9 | .
CCc1nc2c(OCCOc3ccc(F)cc3)cccn2c1N(C)C(=O)CC(C)C | -6.2 | 0.2 | -1.3 | 9.6 | .
CCOc1cc(/C=N/N=C2/NC(=O)C(CC(=O)O)S2)ccc1OCc1ccc(Cl)cc1 (configuration not stated) | 4.3 | 3.4 | -6.5 | -11.3 | .
CCOC(=O)c1cc2c(=O)n3ccccc3nc2n(CCOC)c1=NC(=O)C(C)(C)C | 6.8 | 0.0 | 8.2* | -7.2 | 0.2
COC(=O)c1[nH]c2ccc(F)cc2c1NS(=O)(=O)c1ccc(OC)cc1OC | 3.3 | 1.1 | -1.3 | 8.0 | .
Cc1cc(CN(C)C(=O)c2ccc(OC3CCN(CCc4ccccc4)CC3)cc2)on1 | -2.4 | -1.0 | 11.1* | -0.1 | 0.9
CCOc1ccc(-c2nnc(NC3=NCCCCC3)o2)cc1 | -6.6 | 0.5 | 10.2* | 0.6 | 0.0
Fc1ccc(NC(=S)Nc2ccccc2N2CCOCC2)cc1Cl | 5.3 | -0.3 | 9.7* | 7.6 | -0.5
Cc1ccccc1Nc1n[nH]c(=S)s1 | -3.0 | 0.4 | 11.3* | 7.3 | 0.9
O=C(C[C@H]1C[C@@H]2c3cc(NS(=O)(=O)c4ccccc4)ccc3O[C@@H]2[C@H](CO)O1)N1CCOCC1 | 12.7 | 0.8 | 14.5* | 6.7 | -5.6
COc1cc(/C=C(\C#N)c2ccccn2)ccc1OCC(=O)Nc1ccc(Br)cc1 | 7.5 | -0.1 | -3.2 | -0.9 | .
CS(=O)(=O)c1ccc(C(=O)Nc2ccc(N3CCCC3)cc2)c(Cl)c1 | 10.4 | -1.5 | -3.9 | -4.0 | .
C/C(=N\NC(=O)c1ccc(-n2cnnn2)cc1)c1ccc(C)cc1 | 7.7 | 0.0 | -1.4 | 5.1 | .
CC(=O)c1c(C)n(-c2ccc(Cl)cc2)c2ccc(O)cc12 | 5.3 | -0.8 | 7.8* | -4.8 | 0.1
Cc1cnc(C(=O)OCC(=O)Nc2cccc3ccccc23)cn1 | 3.8 | -1.8 | 12.9* | 1.9 | -0.6
Cc1c(Cl)cccc1Nc1n[nH]c(=S)s1 | -10.0 | 1.1 | 9.6* | -12.3 | -0.2
CC(C)NCC(O)c1ccc(NS(C)(=O)=O)cc1 (configuration not stated) | 3.7 | 2.7 | 7.8* | 1.7 | -3.0
CC(C)c1ncc(C(O)c2cccc3ccccc23)n1C (configuration not stated) | -9.7 | -0.5 | 13.4* | -4.3 | -3.2
Cc1cccc(NC(=O)c2ccccc2NC(=O)c2ccccc2)n1 | -19.6 | 1.3 | 17.6* | -1.9 | 0.9
CC(=O)C[C@H](O)CC(=O)[C@@H]1OC(=O)CCCCC/C=C/Cc2ccccc21 | 0.2 | 0.2 | -6.1 | 2.5 | .
Cc1ccc(S(=O)(=O)Nc2ccc3c(c2)C(=O)c2ccccc2-3)cc1 | 5.8 | -0.5 | -2.6 | 6.2 | .
O=C(O)c1cccc(NS(=O)(=O)c2cc(S(=O)(=O)c3ccc(Cl)cc3)ccc2Cl)c1 | -0.6 | 1.5 | -5.5 | 6.3 | .
CC/C(=N/NC(=O)c1ccc(Br)o1)c1ccc(Cl)cc1 | 5.8 | 0.0 | 8.3* | -9.0 | 0.3
SMILES | ARFGAP1 inh | MsrA inhibitor | MsrA act | ASAP1 inh | MsrA act confirm
CSc1ccc(-c2nc(O)c3cnccn23)cc1 | 7.9 | 3.1 | 10.2* | 11.0 | -3.6
C=C[C@@H]1c2ccccc2N(S(=O)(=O)c2ccc(C)cc2)[C@H](c2ccc(C(=O)OC)cc2)C1(C#N)C#N | 0.1 | 0.4 | -1.8 | 3.4 | .
Cc1cc(OCC(=O)Nc2nnc(C3CC3)s2)ccc1C(C)C | -7.4 | -1.2 | 10.9* | -11.3 | -2.1
Cc1ccc2cc(C#N)c(N3CCCN(S(=O)(=O)c4ccccc4)CC3)nc2c1 | 7.5 | 0.3 | 8.7* | -6.7 | -2.6
CC1Sc2ccc(C(=O)N(CCc3ccccc3)Cc3ccccc3)cc2NC1=O (configuration not stated) | 13.5 | -0.8 | 1.8 | -0.8 | .
COc1cccc(C(=O)Nn2cnnc2)c1OC | -5.4 | 0.5 | -2.3 | -0.6 | .
N#Cc1ccccc1OCCCN1CCC(C(O)(c2ccccc2)c2ccccc2)CC1 | -9.5 | -1.4 | 8.3* | 5.4 | -2.1
COC(=O)c1cc2c(-c3ccccc3)cc3ccccn3c-2c1C(=O)OC | -3.7 | 1.1 | -10.8 | 0.3 | .
CC(OC(=O)c1cccc(S(=O)(=O)N2CCCCC2)c1)C(=O)NC1CCCCC1C (configuration not stated) | -2.0 | -1.5 | 20.6* | -1.2 | 0.5
S=c1[nH]nc(Nc2cccc3ccccc23)s1 | 10.2 | 1.8 | 8.8* | -7.2 | -0.1
Cn1nc(C(=O)OCC(=O)Nc2cc(Cl)ccc2C#N)c2ccccc2c1=O | 7.2 | -0.1 | 10.1* | 3.1 | -3.1
COc1ccccc1NC(=O)c1cc([N+](=O)[O-])ccc1N1CCOCC1 | 3.4 | 1.7 | -4.3 | -1.2 | .
COc1ccc(Cn2ccnc2SCC(=O)Nc2ccccc2F)cc1 | -3.9 | -0.7 | -2.6 | 5.4 | .
CC(C)C[C@@H](CNCC(=O)[C@H](Cc1c[nH]c2ccccc12)NC(=O)c1[nH]cnc1C(=O)N[C@@H](C)CN)NC(=O)c1nc[nH]c1C(=O)N[C@@H](Cc1ccccc1)C(=O)O | -3.1 | 0.2 | -1.7 | -6.1 | .
COc1ccc(NC(=O)/C=C/c2c(Cl)nc3ccccn23)cc1 | 1.7 | 2.5 | -3.7 | 14.2 | .
COc1cc2c(c(OC)c1OC)-c1ccc(OC)c(=O)cc1C(NC(=O)c1ccccc1)CC2 (configuration not stated) | -10.3 | 3.3 | -4.4 | -8.2 | .
Cc1cc(C)cc(NC(=S)N2CCCC2)c1 | 0.0 | 0.7 | 11.7* | -1.5 | -2.7
Cc1ccc(OCC(=O)Nn2c(C)nc3ccccc3c2=O)c(C(C)C)c1 | 6.1 | 0.4 | 8.2* | -11.9 | -2.9
CCc1ccc(NC(=O)CSc2nnc(COc3ccc4c(c3)CCCC4)o2)cc1 | 13.3 | 0.2 | 10.6* | -18.4 | -2.5
CCCCCC(=O)N1C[C@@H](n2cc(-c3ccc(F)cc3)nn2)[C@H](O)C[C@@H]1c1ccc(OC)cc1 | -14.1 | 0.1 | -1.2 | -8.9 | .
C#CCN(C[C@H]1[C@H](OC(=O)Nc2c(C)noc2C)[C@H](OC(=O)Nc2c(C)noc2C)C[C@@H](C(=O)OC)[C@H]1C(=O)OC)S(=O)(=O)c1ccc(C)cc1 | 13.3 | 1.5 | -4.4 | -4.2 | .
O=c1ccc(-c2ccc([N+](=O)[O-])cc2)nn1-c1ccccc1 | 6.5 | 0.1 | -3.4 | -3.4 | .
Cc1ccc(/C=N/Nc2cccc3cccnc23)c(O)c1 | 4.2 | 1.5 | -8.3 | 0.9 | .
CC(=O)N1CCc2cc(N=NC3=C(O)CCCC3=O)ccc21 | 5.5 | 2.1 | 8.7* | 5.4 | -1.0
Cc1cc(=O)[nH]c(SCC(=O)N2CCc3ccccc3C2)n1 | 4.2 | -1.5 | 9.5* | -2.7 | 0.9
O=C(NCc1ccc(F)cc1)c1cnc(-c2ccccn2)nc1C(F)(F)F | 0.1 | -0.7 | 0.9 | 9.5 | .
Cc1c(CC(=O)NC(C)C)c(=O)oc2cc3c(cc12)CCC(C)(C)O3 | -1.9 | 2.8 | -3.5 | -0.9 | .
